# An excerpt weighted towards active compounds, which were near 4.3% of everything screened.
# MC4R antag cAMP – MC4R antagonists of cAMP signaling, primary screen, cell-based, TR-FRET, antagonist arm of biased-ligand search | Melanocortin receptor 4 (Homo sapiens), P32245 | MC4R-expressing cells, MTII-stimulated cAMP, LANCE TR-FRET | inhibition, % at 6.5 µM | hit rate 0.48% among 360,000;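 active means inhibition above its plate's cutoff, the mean of tested wells on that plate plus 3 SD, cut at about 29% in these data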
#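 System: U2OS-MC4R stable cell line; Technique: Eu-cAMP/anti-cAMP TR-FRET, emission 671 nm; Repeats: single well per compound; Also added: Melanotan II; Dosing: one concentration, 6.5 µM nominal; Schedule: 30-min compound, 1-h challenge, 1-h detection, room temperature.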
# TAAR1 ag – human TAAR1 agonists, primary screen, Fluo-8 calcium fluorescence, CHO RD-HGA16 cells. hit rate 0.99% among 360,000. Trace amine-associated receptor 1 (Homo sapiens), Q96RJ0. vehicle wells 0%, saturating PEA agonist 100%. activation, % at 3 µM;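 active means activation above the mean activation of all test compounds in the run plus 3 SD, cut at about 38% in these data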
# Target sequence (Q96RJ0 whole entry, looked up): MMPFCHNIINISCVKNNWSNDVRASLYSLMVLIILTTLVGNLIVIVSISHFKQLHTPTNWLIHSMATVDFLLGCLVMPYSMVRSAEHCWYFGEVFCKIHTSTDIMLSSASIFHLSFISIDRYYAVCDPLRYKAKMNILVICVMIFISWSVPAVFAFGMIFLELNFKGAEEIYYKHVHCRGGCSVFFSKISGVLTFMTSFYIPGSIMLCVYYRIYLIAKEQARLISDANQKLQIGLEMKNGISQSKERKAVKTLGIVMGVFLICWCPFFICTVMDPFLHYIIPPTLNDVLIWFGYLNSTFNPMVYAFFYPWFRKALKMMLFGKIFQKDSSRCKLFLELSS
#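 System: CHO RD-HGA16 cells carrying human TAAR1 plus Gα16; Incubation: 17-24 h seeding, 75 min 37 °C dye, 30 min RT; Measured by: Fluo-8 fluorescence, 5 s baseline then 140 s kinetic read; Control set: DMSO and PEA EC100; Replication: single well for each compound.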
# TAAR1 antagonist – human TAAR1 antagonists, primary screen, Fluo-8 calcium fluorescence, CHO RD-HGA16 cells | Trace amine-associated receptor 1 (Homo sapiens), Q96RJ0 | antagonist | inhibition, % at 3 µM | hit rate 1.5% among 360,000 | AID 624466, 2012;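 active means inhibition above a per-plate cutoff, the mean inhibition of test compounds on that plate plus 3 SD, cut at about 49% in these data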
#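 Test system: hTAAR1-expressing CHO RD-HGA16 cells, Gα16-coupled; Probe or stimulus: EC80 β-phenethylamine stimulus; Compound dosing: single nominal final test compound concentration of 3 µM; Timing: 140 s kinetic read after compound, 140 s after agonist; Signal: Fluo-8 calcium-sensitive fluorescence; Measure: % inhibition of agonist calcium response; Controls: DMSO and EC80 PEA controls.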
# HTR2A ag – mouse Htr2a agonists via beta-arrestin recruitment, primary screen, cell-based, luminescence; CHO-K1 mHTR2A beta-arrestin complementation; percent of 30 µM serotonin response; hit rate 0.66% among 360,000; 5-hydroxytryptamine receptor 2A (Mus musculus), P35363; activation, % at 7.6 µM;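 active means activation above a run cutoff, the mean activation of all tested compounds plus 3 SD, cut at about 14% in these data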
# B2AR ag – beta2AR agonists driving receptor internalization, primary screen, cell-based, FAP fluorogen, flow cytometry; Beta-2 adrenergic receptor (Homo sapiens), P07550; Am2.2-beta2AR cells; response, % (concentration not given with the values); hit rate 0.43% among 340,000;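 active means response above a set limit, near 3 SD of response in nonfluorescent compounds, cut at about 42% in these data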
# Target sequence (P07550 whole entry, looked up): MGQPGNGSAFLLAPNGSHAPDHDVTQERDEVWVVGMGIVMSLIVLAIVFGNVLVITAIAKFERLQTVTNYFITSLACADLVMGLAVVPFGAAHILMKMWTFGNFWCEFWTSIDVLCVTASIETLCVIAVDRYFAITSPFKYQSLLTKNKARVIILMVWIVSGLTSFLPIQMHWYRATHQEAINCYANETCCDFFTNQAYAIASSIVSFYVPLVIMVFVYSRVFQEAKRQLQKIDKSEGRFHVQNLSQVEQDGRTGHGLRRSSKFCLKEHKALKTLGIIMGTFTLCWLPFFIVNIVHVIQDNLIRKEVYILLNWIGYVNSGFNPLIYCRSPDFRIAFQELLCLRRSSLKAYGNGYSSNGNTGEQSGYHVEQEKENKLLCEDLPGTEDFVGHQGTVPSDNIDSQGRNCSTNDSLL
# MC4R ag barr – MC4R agonists recruiting beta-arrestin, primary screen, cell-based, luminescence, agonist arm of biased-ligand search; Melanocortin receptor 4 (Homo sapiens), P32245; U2OS MC4R beta-arrestin complementation; percent of melanotan II response, DMSO zero; activation, % at 8.9 µM; hit rate 0.98% among 360,000; AID 540308, 2011;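 active means activation above a per-plate cutoff, the mean activation of sample wells on that plate plus 3 SD, cut at about 8% in these data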
# MC4R barr ag – MC4R beta-arrestin agonists, retest, confirmation, cell-based, luminescence, U2OS; shares compounds with MC4R ag barr; U2OS MC4R beta-arrestin recruitment; scaled DMSO 0%, Melanotan II 100%; activation, % at 8.9 µM; hit rate 31% among 2,400;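 active means mean activation across replicates above the hit cutoff set in the earlier primary screen, cut at about 8% in these data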
# MOR-DOR barr ag – agonists of MOR-DOR heterodimerization, counter-screen for MC4R biased agonist project, cell-based, luminescence | shares compounds with MC4R ag barr | U2OS PathHunter beta-arrestin, beta-gal luminescence; percent of deltorphin B response, DMSO zero | activation, % at 9.2 µM | hit rate 5.8% among 2,400;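 active means mean activation across replicates exceeds the hit threshold derived in the earlier primary screen, cut at about 18% in these data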
# TAAR1 nonsel count – nonselective antagonists in TAAR1 counter-screen cells, counter-screen for hTAAR1 antagonist project, cell-based, fluorescence, calcium; shares compounds with TAAR1 antagonist; counterscreen cell line, antagonist mode; inhibition, % at 3 µM; hit rate 77% among 2,400; in the data active means inhibition above about 22%;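 further: CHO-Ga16 host cells stimulated with ATP at an EC80 level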
# TAAR1 ant conf – human TAAR1 antagonists, retest of hits, confirmation, cell-based, fluorescence | shares compounds with TAAR1 antagonist | TAAR1-expressing cells, fluorescence antagonist read-out | inhibition, % at 3 µM | hit rate 40% among 2,400; in the data active means inhibition above about 49%;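 further: CHO-Ga16 host cells challenged with agonist PEA near its EC80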
# Ga16 ag counter-1 – calcium activation in Ga16-expressing cells, counter-screen for TAAR1 antagonist project, cell-based, fluorescence; activation, % at 3 µM; hit rate 18% among 2,400; agonist counterscreen; shares compounds with TAAR1 antagonist; AID 651953, 2012; in the data active means activation above about 12%
# TAAR1 ag count – TAAR1 activation by candidate antagonists – cell-based, fluorescence, counter-screen for TAAR1 antagonist project; shares compounds with TAAR1 antagonist; hTAAR1 cell line, agonist mode; activation, % at 3 µM; hit rate 2% among 2,400; AID 651955, 2012; in the data active means activation above about 37%;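 further: CHO cells stably expressing TAAR1 with calcium dye readout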
# TAAR1 ag confirm – human TAAR1 agonists, retest of hits, confirmation, Fluo-8 calcium fluorescence, CHO RD-HGA16 cells | shares compounds with TAAR1 ag | scaled: DMSO 0%, maximal phenethylamine 100% | activation, % at 3 µM | hit rate 82% among 2,400 | AID 651783, 2012;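 active means activation above a cutoff set at the run's mean compound activation plus 3 SD, cut at about 39% in these data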
# Ga16 ag counter-2 – nonselective calcium mobilization agonists, CHO-Ga16 cells, counter-screen for hTAAR1 agonist project, cell-based, fluorescence, CHO-Ga16 parental line; shares compounds with TAAR1 ag; Fluo-8 calcium fluorescence; normalized to maximal ATP response, DMSO zero; activation, % at 3 µM; hit rate 50% among 2,400;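 active means activation above the run cutoff, the mean activation over all tested wells plus 3 SD, cut at about 12% in these data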
# TAAR1 desensitize – TAAR1 desensitization by agonist hits, confirmation, counter-screen for TAAR1 agonist project, cell-based, fluorescence, tachyphylaxis. shares compounds with TAAR1 ag. CHO RD-HGA16 hTAAR1, Fluo-8 calcium, beta-PEA response inhibition. inhibition, % at 3 µM. hit rate 46% among 2,400;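 active means inhibition above the run cutoff, the mean inhibition of all test compounds plus 3 SD, cut at about 49% in these data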;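 further: beta-PEA stimulus applied at its EC80; loss of beta-PEA calcium signal after compound pretreatment read as receptor desensitization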
# Ga16 antag count – inhibition of ATP-evoked calcium response in CHO-Ga16 cells, counter-screen for TAAR1 agonist project, cell-based, fluorescence. shares compounds with TAAR1 ag. AID 651952, 2012. inhibition, % at 3 µM. hit rate 39% among 2,400. CHO-Ga16 ATP-induced calcium, Fluo-8 fluorescence;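 active means inhibition above the plate's mean compound inhibition plus 3 SD, computed per plate, cut at about 22% in these data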
# Hits are given with their value; – = inactive; · = no result shown.
SMILES,MC4R antag cAMP,TAAR1 ag,TAAR1 antagonist,HTR2A ag,B2AR ag,MC4R ag barr,MC4R barr ag,MOR-DOR barr ag,TAAR1 ag confirm,Ga16 ag counter-2,TAAR1 desensitize,Ga16 antag count,others
COc1ccc(CCn2c(C)cc(C(=O)CSc3nnnn3-c3ccccc3)c2C)cc1OC,–,–,49.6,–,–,17.1,–,–,·,·,·,·,TAAR1 nonsel count=–;TAAR1 ant conf=–;Ga16 ag counter-1=12.5;TAAR1 ag count=–
Nc1nc(-c2cc(O)ccc2[N+](=O)[O-])cc(-c2ccccc2)c1[N+](=O)[O-],–,–,48.9,–,–,11.1,–,–,·,·,·,·,TAAR1 nonsel count=24.0;TAAR1 ant conf=–;Ga16 ag counter-1=–;TAAR1 ag count=–
CCCCCCOc1ccc(/C(C)=N/NC2=NCCN2)cc1,–,62.8,–,–,–,10.8,29.1,–,48.2,22.8,–,24.2,
Cc1ccc(N=Nc2ccc(O)c3ncccc23)cc1,–,63.3,81.5,–,–,11.0,–,–,–,–,–,50.9,
CC(=O)Nc1cccc(-c2csc(C(C)(O)c3ccc(F)c(F)c3)n2)c1 (centres undefined),–,–,–,–,·,–,·,·,·,·,·,·,
CCOC(=O)c1c(CSC(=N)N)n(-c2ccc(C)cc2)c2cc(Br)c(OC(C)=O)cc12,–,62.6,–,–,45.4,29.2,14.1,51.0,92.4,58.8,66.0,51.9,
Cc1csc2nc(CSc3nncn3-c3ccccc3)c(Br)n12,–,–,–,–,–,–,·,·,·,·,·,·,
COc1ccc([C@@]2(C(C)C)ON(c3ccccc3C(F)(F)F)C2=O)cc1,–,–,–,–,–,–,·,·,·,·,·,·,
COc1ccc(NC(=O)N(C)C[C@@H]2OCCCC[C@@H](C)Oc3ccc(NS(C)(=O)=O)cc3C(=O)N([C@H](C)CO)C[C@@H]2C)cc1,·,–,–,·,·,·,·,·,·,·,·,·,
Cc1cc(-c2ccc(S(=O)(=O)N(C)Cc3ccccc3)cc2)on1,–,–,65.0,–,–,25.3,–,–,·,·,·,·,TAAR1 nonsel count=25.8;TAAR1 ant conf=50.9;Ga16 ag counter-1=–;TAAR1 ag count=–
CCN1CCN(Cc2ccc(NC(=O)c3ccc(C)c(NC(=O)C(=O)c4c[nH]c5ccccc45)c3)cc2C(F)(F)F)CC1,–,–,78.5,–,49.5,21.6,20.9,–,·,·,·,·,TAAR1 nonsel count=45.8;TAAR1 ant conf=–;Ga16 ag counter-1=–;TAAR1 ag count=–
CCN(CC)c1ccc(/C=N/NC(=O)Cc2nnc(NC(=O)Nc3ccccc3)s2)cc1,–,57.3,–,–,–,11.2,–,–,50.4,–,–,–,
COc1cc(COc2ccc(-c3nnco3)cc2)ccc1OC(F)F,–,47.9,–,–,–,11.9,–,–,–,–,–,–,
FC(F)(F)c1cccnc1Oc1ccc(C2=NCCS2)cc1,–,84.2,56.7,–,–,41.8,24.2,–,58.2,58.5,62.2,42.6,
Cc1ccc2c(c1)/C(=N/OS(=O)(=O)c1ccccc1)CCS2,–,–,–,–,–,–,·,·,·,·,·,·,
CC(C)C[C@H]1COc2cccc(NCCO)c2S(=O)(=O)N1,·,–,–,·,·,·,·,·,·,·,·,·,
CCCCCCCOC(=O)C[N+](C)(C)CCOC1CC2CCC1(C)C2(C)C (centres undefined),–,56.3,–,–,–,11.6,17.8,–,74.3,38.2,–,35.0,
Cc1nn(C(=O)CCC(=O)NCCc2ccccc2)c2ccccc12,–,·,·,–,–,–,·,·,·,–,·,–,
O=C(Nc1ccc(F)cc1)C(CCc1ccccc1)N1CCN(c2ccncc2)CC1 (centres undefined),·,–,–,–,·,·,·,·,·,·,·,·,
Cc1ccc(OCc2nnc(SCC(=O)Nc3sc(C)c(C)c3C#N)n2C)cc1,–,53.6,–,–,–,17.5,–,–,–,–,–,–,
CC(C)CC(N)c1csc(NC(=O)C(c2ccccc2)c2ccccc2)n1 (centres undefined),–,74.9,66.2,–,·,12.7,16.5,23.6,75.2,33.6,72.7,50.1,
COc1ccc2c(c1)oc(=O)c1ccccc12,–,–,–,–,–,–,·,·,·,·,·,·,
COc1ccc(NS(=O)(=O)c2ccc(SC)cc2)cc1,–,–,–,–,–,–,·,·,·,·,·,·,
O=C(c1coc2ccc(O)c(CN3CCOCC3)c12)C1CC1,–,–,–,–,–,–,·,·,·,·,·,·,

# High-throughput results: PubChem, several laboratories
